Source: ChEMBL document CHEMBL4673214, “Synthesis and antibacterial bioactivities of cationic deacetyl linezolid amphiphiles” (Eur J Med Chem, 2018)
In brackets after ≈: the same amount, converted by molar mass. Activity calls are given as the source filed them. No cut-off for these calls is given here.

How the values were obtained:
Staphylococcus aureus [1] = assay: Antibacterial activity against Staphylococcus aureus ATCC 29213 assessed as reduction in bacterial growth incubated for 16 to 20 hrs by CLSI-based broth microdilution method; format: functional; conditions: time 16-20 hrs
Method in brief: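 Broth microdilution following CLSI, in cation-adjusted Mueller-Hinton broth. Inoculum from a 4-6 h culture (~10^8 CFU/mL), diluted to ~10^6 CFU/mL. Water stocks were serially diluted in MHB (256 to 0.5 µg/mL) and mixed 1:1 with the inoculum. Plates ran 16-20 h at 37 °C. MIC was read visually. Each concentration was tested in duplicate, and the experiment was repeated at least twice.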

Staphylococcus aureus [2] = assay: Resistance ratio of compound MIC for Staphylococcus aureus ATCC 29213 after 20 passages to compound MIC for Staphylococcus aureus ATCC 29213 after 16 to 20 hrs by CLSI-based broth microdilution method; format: functional
Method in brief: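 Serial passaging: after each 24 h MIC assay, cells grown at 1/2 MIC were transferred and the MIC assayed again, for 20 passages. Done with S. aureus, E. coli and MRSA. MIC plotted against days of passage. Experiment repeated twice.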

Escherichia coli = assay: Bactericidal activity against early exponential phase of Escherichia coli ATCC 25922 at 6X MIC measured after 6 hrs by time-kill kinetic assay; format: functional, organism-based
Method in brief: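 An overnight culture was diluted 1:10,000 in MHB and shaken at 225 rpm and 37 °C for 2 h (early exponential phase), then exposed to compound. Samples taken at intervals were centrifuged, resuspended in PBS, plated as tenfold dilutions on MHA and incubated overnight at 37 °C. CFU/mL were counted. Biological replicates were run.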

| SMILES | MIC (Staphylococcus aureus [1]) | Ratio (Staphylococcus aureus [2]) | Activity (Escherichia coli) |
| --- | --- | --- | --- |
| CCn1cc(C(=O)O)c(=O)c2cc(F)c(N3CCNCC3)cc21 [NORFLOXACIN] | 1 µg/mL (≈ 3.13 µM) | 256 | – |
| CO[C@@]1(NC(=O)[C@H](C(=O)O)c2ccc(O)cc2)C(=O)N2C(C(=O)O)=C(CSc3nnnn3C)CO[C@@H]21 | – | – | inactive |
